Common to all, as to format: functional
Experiment [1] is described as follows: Compound was evaluated for its ability to inhibit the thrombin-initiated clotting time of citreated human plasma. More on the design: concentration or dose not given beside the values. In short, it runs like this:
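Bovine thrombin in saline, dosed to give a 20 s clot, added to 200 µL citrated human plasma plus 100 µL saline containing peptide at 37 °C. Time to first clot recorded. Chlorambucil peptides came from DMSO stock diluted in saline; optional 15 min, 4 °C preincubation with plasma or thrombin. Molar activity from dose-response slope versus reference, with molarity from amino acid analysis.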

The species entered for a further experiment is Homo sapiens. The experiment in a line: Compound was evaluated for its ability to inhibit fibrin polymerization. Also noted: concentration or dose not given beside the values. The following applies: dose or concentration not given here. In short, it runs like this: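 Fibrin monomer from human fibrinogen (8.3 mg protein/mL solution) diluted into phosphate buffer (80 mM, pH 6.3) containing peptide; reaggregation followed at 350 nm. Optional preincubation: peptide in 1 M NaBr/0.05 M NaOAc pH 5.3 with monomer, 15 min, room temperature, before buffer addition. Molar activity from linear dose-response slope versus reference tetrapeptide, averaged values.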

The target of experiment [2] is Prothrombin (Homo sapiens) (UniProt P00734). The experiment in a line: Compound was evaluated for its ability to inhibit thrombin catalyzed amidolysis. As to conditions: concentration not given here. The method in brief:
(§1)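 Thrombin (0.5 unit) at 37 °C with 0.25 mL of 1 mM Tos-Gly-Pro-Arg-p-nitroanilide, 0.25 mL saline containing 2 mg/mL peptide, and 1.5 mL saline. Chromophore read at 405 nm. Where indicated, peptide and thrombin were preincubated 15 min at 4 °C before substrate addition.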

For experiment [3] the target is unchanged. The experiment in a line: Compound was evaluated for its ability to inhibit thrombin catalyzed amidolysis. Also noted: concentration or dose not given beside the values. As to conditions: concentration not given here. In short, it runs like this:
as §1

A short description of experiment [4]: Relative potency was determined.

Where a SMILES comes first, the peptide text is derived from it. [ ]: non-standard residue; d: D form. The star is where a group is joined. Phe(4-NO2) = N[C@@H](Cc1ccc([N+](=O)[O-])cc1)C(=O)O; Chlorambucil = O=C(CCCc1ccc(N(CCCl)CCCl)cc1)*; Phe(4-NH2) = Nc1ccc(C[C@H](N)C(=O)O)cc1

For `N=C(N)NCCC[C@H](NC(=O)[C@@H]1CCCN1C(=O)CCCc1ccc(N(CCCl)CCCl)cc1)C(=O)N1CCC[C@H]1C(=O)O`, the Inhibition in experiment [1] came to 0%.
For `N=C(N)NCCC[C@H](NC(=O)CCCc1ccc(N(CCCl)CCCl)cc1)C(=O)N1CCC[C@H]1C(=O)O`, the Inhibition in experiment [1] stood at 0%.
For the molecule `NCC(=O)N1CCC[C@H]1C(=O)N[C@@H](CCCN=C(N)N)C(=O)N1CCC[C@H]1C(=O)O`, the inhibition in the experiment listed under Homo sapiens is 100%; in experiment [2], 0%. Further, the Inhibition in experiment [1] is reported as 100%.
`N=C(N)NCCC[C@H](NC(=O)[C@@H]1CCCN1C(=O)CNC(=O)CCCc1ccc(N(CCCl)CCCl)cc1)C(=O)N1CCC[C@H]1C(=O)O` (Chlorambucil-GPRP-OH): in experiment [1], the Inhibition is reported as 0%.
Turning to `NCC(=O)N1CCC[C@H]1C(=O)N[C@@H](CCCN=C(N)N)C(=O)N1CCC[C@H]1C(=O)N[C@@H](Cc1ccc(N)cc1)C(=O)O` (H-GPRP[Phe(4-NH2)]-OH), the inhibition is 105% in the experiment listed under Homo sapiens and 0% in experiment [3]. The same molecule returned an Inhibition in experiment [1] of 81%.
`NCC(=O)N1CCC[C@H]1C(=O)N[C@@H](CCCN=C(N)N)C(=O)N[C@@H](Cc1ccc(N)cc1)C(=O)O` (H-GPR[Phe(4-NH2)]-OH): the results for the inhibition (in the experiment listed under Homo sapiens; in experiment [3]) were 22% and 0%, respectively. The molecule also came in with an Inhibition in experiment [1] of 5%. The same molecule yielded a Relative potency in experiment [4] of 0.22.
Take `NCC(=O)N1CCC[C@H]1C(=O)N[C@@H](Cc1ccc([N+](=O)[O-])cc1)C(=O)N1CCC[C@H]1C(=O)O` (H-GP[Phe(4-NO2)]P-OH): the inhibition in experiment [3] turned out to be 0%. This molecule yielded an Inhibition in experiment [1] of 0%.
On to `NCC(=O)N[C@@H](Cc1ccc([N+](=O)[O-])cc1)C(=O)N[C@@H](CCCN=C(N)N)C(=O)N1CCC[C@H]1C(=O)O` (H-G[Phe(4-NO2)]RP-OH), for which the inhibition in experiment [3] came out at 0%. Moreover, the Inhibition in experiment [1] is on record as 10%.
In turn, `NCC(=O)N1CCC[C@H]1C(=O)N[C@@H](CCCN=C(N)N)C(=O)N[C@@H](Cc1ccc([N+](=O)[O-])cc1)C(=O)O` (stereo in doubt; 9) [listing 1 of 2 here] returned an Inhibition in experiment [1] of 2%.
As to `NCC(=O)N1CCC[C@H]1C(=O)N[C@@H](CCCN=C(N)N)C(=O)N[C@@H](Cc1ccc([N+](=O)[O-])cc1)C(=O)O` (stereo in doubt; 9) [listing 2 of 2 here], the inhibition (in the experiment filed under Homo sapiens; in experiment [3]) was 0% each time.
Turning to `NCC(=O)N1CCC[C@H]1C(=O)N[C@@H](CCCN=C(N)N)C(=O)N1CCC[C@H]1C(=O)N[C@@H](Cc1ccc([N+](=O)[O-])cc1)C(=O)O` (stereo in doubt; 10) [listing 1 of 2 here], in experiment [1], the Inhibition stood at 73%.
For `NCC(=O)N1CCC[C@H]1C(=O)N[C@@H](CCCN=C(N)N)C(=O)N1CCC[C@H]1C(=O)N[C@@H](Cc1ccc([N+](=O)[O-])cc1)C(=O)O` (stereo in doubt; 10) [listing 2 of 2 here], the values for the inhibition (in the experiment filed under Homo sapiens; in experiment [3]) were 88% and 0%, respectively. In addition, the Relative potency in experiment [4] came to 0.83.
For the molecule `NCC(=O)N1CCC[C@H]1C(=O)N[C@@H](CCCN=C(N)N)C(=O)N[C@@H](Cc1ccc([N+](=O)[O-])cc1)C(=O)O` (stereo in doubt; 19) [listing 1 of 2 here], the Inhibition in experiment [1] was 14%.
Turning to `NCC(=O)N1CCC[C@H]1C(=O)N[C@@H](CCCN=C(N)N)C(=O)N[C@@H](Cc1ccc([N+](=O)[O-])cc1)C(=O)O` (stereo in doubt; 19) [listing 2 of 2 here], the inhibition in experiment [3] worked out at 0%.
On the same count and under the same terms, for `NCC(=O)N1CCC[C@H]1C(=O)N[C@@H](CCCN=C(N)N)C(=O)N1CCC[C@H]1C(=O)N[C@@H](Cc1ccc([N+](=O)[O-])cc1)C(=O)O` (stereo in doubt; 20) the value was 0%.

The Inhibition is the drop in the measured response relative to a control, in per cent. A word on the inhibition: it is the drop in the measured response relative to a control, in per cent.

For the origin of these results see ChEMBL document CHEMBL1121800, “Fibrin Polymerization. 1. Alkylating peptide inhibitors of fibrin polymerization” (1981).
